# Screening data deposited in PubChem BioAssay by several laboratories.
# Hits are enriched below; roughly 1.2% of the tested compounds scored in any of these assays.
# HSV augment: HSV replication enhancement; maximum fold increase; HSV replication augmentation in cells, fold increase; 0.005% of 220,000 active; in the data active means maximum fold increase above about 1.5; inconclusive means no clear call, values can overlap the other calls; tested in PC3 cells
# HKDC1 inh: HKDC1 (human) hexokinase inhibition; recombinant HKDC1, G6PDH/diaphorase resazurin coupled fluorescence; inhibition, % at 20 µM; Q2TB90; 0.16% of 340,000 active;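 active means inhibition above about 35% when tested at 20 µM, limit read from the data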;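 further: plate controls were DMSO wells with enzyme for no effect and DMSO wells lacking enzyme for full effect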
# Target sequence (Q2TB90 whole entry, looked up): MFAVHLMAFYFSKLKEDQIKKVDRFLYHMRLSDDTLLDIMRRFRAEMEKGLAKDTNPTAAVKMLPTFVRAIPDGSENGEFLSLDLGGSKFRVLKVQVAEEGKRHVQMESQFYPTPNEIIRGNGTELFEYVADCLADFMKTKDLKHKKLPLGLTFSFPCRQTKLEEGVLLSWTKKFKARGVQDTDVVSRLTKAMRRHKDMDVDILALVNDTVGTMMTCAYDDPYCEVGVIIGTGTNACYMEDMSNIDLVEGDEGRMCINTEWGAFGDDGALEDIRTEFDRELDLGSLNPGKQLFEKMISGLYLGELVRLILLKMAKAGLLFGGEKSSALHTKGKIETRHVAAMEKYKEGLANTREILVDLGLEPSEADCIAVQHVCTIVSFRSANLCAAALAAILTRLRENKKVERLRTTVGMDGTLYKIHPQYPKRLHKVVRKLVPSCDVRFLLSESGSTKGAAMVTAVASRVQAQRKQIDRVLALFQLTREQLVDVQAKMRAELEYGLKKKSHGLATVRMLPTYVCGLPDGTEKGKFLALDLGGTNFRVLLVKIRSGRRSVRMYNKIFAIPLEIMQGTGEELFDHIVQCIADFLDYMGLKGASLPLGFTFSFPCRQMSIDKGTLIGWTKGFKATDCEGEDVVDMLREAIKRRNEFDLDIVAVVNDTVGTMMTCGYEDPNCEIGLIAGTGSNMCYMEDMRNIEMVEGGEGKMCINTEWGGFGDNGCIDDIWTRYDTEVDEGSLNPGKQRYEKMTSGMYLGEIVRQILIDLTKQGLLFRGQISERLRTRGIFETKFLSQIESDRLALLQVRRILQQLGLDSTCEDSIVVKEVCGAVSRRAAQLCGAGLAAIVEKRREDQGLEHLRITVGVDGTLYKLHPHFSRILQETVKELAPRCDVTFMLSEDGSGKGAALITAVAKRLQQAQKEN
#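 Incubation: 90 min at room temperature in dark / Material: recombinant HKDC1 (HK5) hexokinase enzyme, produced in-house / Quantity: enzyme 5 µg/mL final / Compound: one dose of 20 µM, 1% DMSO / Reagent: glucose and ATP substrates / Buffer or medium: Tris pH 8.0 buffer with MgCl2, Tween-20, BSA, BME / Technique: resorufin fluorescence at 613 nm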
# PERK inh: inhibitors of human PERK kinase | Q9NZJ5 | CHO PERK-DD fusion, SEAP luminescence translation reporter | inhibition, % at 5.6 µM | 0.17% of 220,000 active;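 active means inhibition above the mean inhibition of all tested compounds plus 3 SD, set separately per screening campaign, cut at about 2.9% in these data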;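 further: PERK kinase domain activated by AP20187 dimerizer at 100 nM; 0% = DMSO with dimerizer and 100% = rapamycin at 8.4 µM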
# Dynein transport: dynein cargo transport inhibition; 3617.4 mouse cells, GR-EGFP nuclear translocation imaging; test concentration mostly 20 µM; stimulated with dexamethasone, 1 µM; stronger effect = lower value; z-score, hits read low; 0.47% of 220,000 active; AID 1381;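 active means plate z-score of nuclear minus cytoplasmic receptor signal below a set negative limit, without overly bright fluorescence or cell loss, cut at about -3.5 in these data, passing the limit was not always enough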;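 further: z-score of nuclear minus cytoplasmic ring GR-EGFP intensity difference per well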
#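 Buffer or medium: tet-free medium with charcoal-stripped serum / Also added: dexamethasone agonist, 1.0 µM final, for 30 min / Timing: induction 48 h, compound 1 h, agonist 30 min / Measured by: high-content fluorescence imaging after fixation / Read-out: nuclear-to-cytoplasmic GR-EGFP distribution per well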
# Tb hexokinase: T. brucei hexokinase 1 inhibition; recombinant TbHK1, G6PDH-coupled NADH A340; inhibition, % at 10 µM; 0.11% of 220,000 active; AID 1430;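 active means inhibition of 50% or more in the single-dose primary screen; inactive means inhibition below 50%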
# Autophagy HCS: autophagy modulation, high-content screen; calls only at 10 µM (by protocol); MEF GFP-LC3 puncta imaging; test concentration mostly 10 µM; 0.98% of 190,000 active;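 active means percentage of spot-positive cells more than 3 SD above its plate mean, without a fluorescence outlier flag or 80% toxicity; inconclusive means no clear call, values can overlap the other calls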;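 further: spot-positive cell cutoff set from DMSO-treated cells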
# * marks the source's active call; other numbers are inactive results; i = inactive; ? = inconclusive; · = no result shown; + = active, no number.
SMILES,HSV augment,HKDC1 inh,PERK inh,Dynein transport,Tb hexokinase,Autophagy HCS
CNC(=O)/C(C#N)=C/c1ccc(-c2ccccc2[N+](=O)[O-])o1,i,-2.4,-0.2,-0.864,-22.7,i
CCc1ccc(C(C)NC(=O)COC(=O)c2ccc(-n3cnnn3)cc2)cc1 (configuration not stated),·,-6.9,·,·,·,·
COCCOC(=O)C1=C(C)NC(SCC(=O)NC(C)(C)C)=C(C#N)C1c1ccco1 (configuration not stated),i,7.0,-0.6,0.328,-10.0,i
O=C(COc1ncnc2ccccc12)NCC1CCCO1 (configuration not stated),i,-10.0,1.2,1.84,-6.0,+
COc1cc2c(cc1OC)C1=CC(=O)C(=O)N1C(C)(C)C2,?,-5.0,-0.7,-0.916,-21.5,+
CCOc1cc(/C=C2/NC(=O)NC2=O)cc(Br)c1OCc1ccc(C(=O)O)cc1,i,-10.3,1.6,-0.716,-12.8,+
CCOC(=O)N1CCN(C(=O)COC(=O)c2ccc(Cl)nc2)CC1,·,-6.5,·,·,·,·
Cc1ccc(S(=O)(=O)N2C[C@@H]3CCCC[C@@H]3[C@@H](C)[C@H]2c2cn(Cc3ccccc3)c3ncccc23)cc1,·,-1.8,·,·,·,·
COC(=O)c1ccc(CNC(=O)c2ccc(OC)c(S(=O)(=O)NC3CCCC3)c2)cc1,·,-6.3,·,·,·,·
CSc1nc(O)c(C2OC(=O)c3ccccc32)c(=O)[nH]1 (configuration not stated),i,-2.8,2.9*,0.568,9.2,i
Oc1ccc(Nc2nc(N3CCCC3)c3ccccc3n2)cc1,i,-5.0,-1.2,-1.11,-3.7,+
COc1ccc(Cl)cc1NC(=O)CSc1nnc(-c2ccco2)o1,·,-3.5,·,·,·,·
CC(C(=O)Nc1ccc2c(c1)OCCO2)N(C)Cc1c(F)cccc1Cl (configuration not stated),i,3.3,-0.1,-0.932,-2.1,+
OC(COC(c1ccc(Cl)cc1)c1ccc(Cl)cc1)CN1CCCC1 (configuration not stated),i,0.7,-0.4,3.59,9.5,+
O=C(O)C1CCN(C(=O)NC2CCCCC2)CC1,i,3.8,2.9*,-0.125,1.6,i
C=CCOC(=O)C1=C(C)NC(SCC(=O)Nc2ccc(C)c(Cl)c2)=C(C#N)C1c1ccco1 (configuration not stated),?,-4.8,0.3,-0.493,13.6,+
CCCCN1C(=O)C(=O)N(CC(=O)Nc2cc(S(=O)(=O)N(C)C)ccc2C)C1=O,·,3.6,·,·,·,·
CCOC(=O)c1cn(-c2ccc(F)c(F)c2)c2c(F)c(F)c(F)c(F)c2c1=O,·,·,0.7,0.449,-10.4,i
Cc1cc(C)n(-c2ccc(NC(=O)C3CCCCN3C(=O)c3sccc3C)cc2)n1 (configuration not stated),·,-1.7,·,·,·,·
CC(=O)Nc1ccc(S(=O)(=O)N2c3ccccc3C(C)=CC2(C)C)cc1,i,3.1,-0.5,0.0754,1.4,+
CC(C)(C)n1nc2c(c1NC(=O)c1ccccc1F)CS(=O)C2 (configuration not stated),i,-0.8,1.0,0.216,-2.4,+
Cc1ccc(S(=O)(=O)N2CCOCC2)cc1C(=O)N1CCN(c2ccc(C(F)(F)F)cn2)CC1,·,-0.8,·,·,·,·
CC(C)(C)c1ccc(NC(=O)Cn2cnc3cc([N+](=O)[O-])ccc3c2=O)cc1,i,-12.1,1.1,0.332,0.1,+
CC(=O)OCC(=O)C1(O)CCC2C3CC(F)C4=CC(=O)CCC4(C)C3C(O)CC21C (configuration not stated),·,-8.7,·,·,·,·
Cc1cc(NC(=O)c2ccc(S(=O)(=O)N3CCCC3)cc2)nc2c1c(=O)oc1ccccc12,i,2.1,-1.6,0.244,-9.0,+
SMILES,HSV augment,HKDC1 inh,PERK inh,Dynein transport,Tb hexokinase,Autophagy HCS
CCOC(=O)c1c(C)oc2cc(Cl)c(O)c(CN(C)C)c12,i,-7.9,0.2,0.102,-7.9,·
Brc1ccc(-c2ccc(/C=N/Nc3nncc(-c4ccccc4)n3)o2)cc1,i,3.8,-0.6,0.114,-26.2,+
CC1CC(=Cc2ccc(N)cc2)C(=O)O1 (configuration not stated),·,-5.0,·,·,·,·
CCn1c(CNC(=O)c2ccccc2OC)nnc1SCC(=O)c1ccc(F)cc1,·,-6.1,·,·,·,·
CCOC(=O)c1cc(-c2ccccc2)n(CC2CC(c3ccc(OC)cc3)=NO2)n1 (configuration not stated),·,-0.1,·,·,·,·
O=C(Nc1cccc(F)c1)NC1CC2CCCC(C1)N2C1CC1 (configuration not stated),i,-1.8,-0.3,1.64,-0.3,i
CCOc1ccc(-n2c(C)c(C(C)=O)c(C(C)=O)c2C)cc1,i,-8.3,0.1,-0.691,2.4,+
Cc1ccc(CNC(=O)C2CCCN(S(=O)(=O)N3CC(C)CC(C)C3)C2)cc1 (configuration not stated),·,-3.0,·,·,·,·
NS(=O)(=O)c1ccc(CCNC(=O)COC(=O)C2CCCN2C(=O)c2cccs2)cc1 (configuration not stated),i,-3.0,3.3*,-0.212,0.2,i
CCN(CC(=O)Nc1ccc(OC)cc1)CC(=O)Nc1sc2c(c1C(=O)OC)CCCC2,·,0.5,·,·,·,·
COc1ccc(S(=O)(=O)N(C)C[C@H]2Oc3ccc(NC(=O)c4ccncc4)cc3C(=O)N([C@H](C)CO)C[C@@H]2C)cc1,·,5.2,·,·,·,·
CCc1ccc(NC(=S)Nc2ccc3[nH]c(=O)[nH]c3c2)cc1,i,-4.2,3.0*,1.14,0.2,·
CC(NCc1cc(Br)ccc1OCC(=O)NCc1ccccc1)c1ccccc1 (configuration not stated),i,-3.4,-0.3,-0.949,10.7,+
N#C/C(=C\c1cn(-c2ccccc2)nc1-c1cc2ccccc2o1)c1nc2ccccc2[nH]1,i,-3.8,0.7,-0.723,-20.2,+
CCn1c(SCC(=O)NC(C)C)nnc1-c1cccs1,i,-8.0,-0.1,0.934,-3.4,+
CCn1cc(C(=O)N2CCc3ccccc3C2)c(=O)c2cc(S(=O)(=O)N3CCCCC3)ccc21,i,·,-0.5,1.31,-15.9,+
COCCCN=C1NN=C(c2cc(C)n(-c3ccccc3)c2C)CS1,i,-5.3,0.5,-0.808,-14.1,i
Cc1ccc(C)c(S(=O)(=O)N2CCN(C(=O)CN3C(=O)NC(C)(C)C3=O)CC2)c1,·,-7.8,·,·,·,·
CCNC(=S)NNC(=O)C1CCCCC1,i,0.2,2.9*,0.3,-2.1,i
O=C1/C(=C/c2ccccn2)COc2ccccc21,i,21.2,1.2,-1.39,-11.9,i
CCOc1cc(C2C(C(=O)c3ccc(C)cc3)=C(C(=O)OC)Nc3nnnn32)ccc1O (configuration not stated),2.11*,-5.3,0.1,1.02,-8.5,i
COCCNc1cnn(-c2ccccc2)c(=O)c1Cl,·,5.3,·,·,·,·
O=C(O)CN1C(=O)NC2NC(=O)NC21 (configuration not stated),i,-5.8,0.6,-0.819,-3.7,i
CCc1cccc2c(C#N)cn(CC(=O)NCc3ccco3)c12,i,1.1,0.5,-0.725,2.8,i
Cc1c(C(=O)OCC(=O)N(C)c2ccccc2)oc2ccccc12,·,-5.7,·,·,·,·
O=C(Cc1ccc(NC(=O)C2CCN(C(=O)C3CC3)CC2)cc1)Nc1cccc(C(=O)N2CCCC2)c1,·,-4.2,·,·,·,·
